Bioassay records deposited in PubChem by several laboratories.
The full list was thinned out, with hits kept by preference.
HSF-1 act: increases HSF-1 driven luciferase reporter signal; hit rate 1.7% among 300,000; activation, % at 9 µM; AID 504408; NIH3T3-HGL HSF-1 luciferase reporter, MG132, 8 h; 100% = twice DMSO control signal;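 active = mean replicate activation of at least 50% with a set share of replicates each reaching 50%; inconclusive = only one of those two conditions met; inactive = mean below 50% and too few replicates reaching it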;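 also: 0% = median of the neutral control wells and 100% = twice that signal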
Lmaj promast: reduces viability of Leishmania major promastigotes. resazurin fluorescence viability. inhibition, % at 10 µM. hit rate 9% among 200,000. AID 1063; in the data active = inhibition above about 50%;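 also: promastigotes grown with compound for 44 hours at 28 °C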
Hsp70 act: Hsp70 transcriptional activation, primary screen. HeLa Hsp70 promoter luciferase reporter, luminescence; scaled: vehicle 0, proteasome-inhibitor control 100%. activation, % at 10 µM. hit rate 0.04% among 200,000;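 active = activation above the mean across all tested compounds plus 3 SD, cutoff set per campaign, cut at about 5.5% in these data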;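 also: 100% = MG132 at 30 µM as the positive control and 0% = DMSO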
HSF1 inhib: HSF1 inhibition. NIH3T3-HGL HSE-luciferase, MG132-induced, luminescence 8 h; stronger effect = lower value. activity change, negative = inhibition, % at 7.5 µM (by protocol). hit rate 0.77% among 300,000. AID 2098;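 active = more than half of replicate wells show activity change below -50%, luminescence cut by over half; inconclusive = some wells, but at most half, below -50%; inactive = no replicate well below -50%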;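 also: luciferase reports HSF-1 transcriptional activity via heat shock element; 0% = median of DMSO wells and -100% = zero luminescence signal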
T cruzi inh: T. cruzi replication inhibition; T. cruzi beta-gal in NIH3T3, luminescence, 90 h; inhibition, % (test concentration not listed); hit rate 1.4% among 300,000;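 active = mean inhibition across valid replicates above about 55%, limit read from the data; inconclusive = mean below that limit but half or more replicates reach it; inactive = mean below it, under half of replicates reach it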;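 also: signal also drops with host cell toxicity which is not excluded here; 0% = plate median of DMSO wells and 100% = zero luminescence signal; higher percent means less beta-gal luminescence so fewer parasites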
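System: Mouse NIH/3T3 fibroblasts infected with β-gal-expressing T. cruzi Tulahuen C4 | Quantity: NIH/3T3 cells, 5,000 per well | Reagent: 5000 reporter trypomastigotes per well | Dosing: Compound pinned at 50 nL/well, DMSO | Schedule: 3 h host attachment, then at least 90 h co-culture | Detection: GalScreen luminescence, 60 min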
Active calls of the source: *; ? = inconclusive; nt = no result given.

SMILES	HSF-1 act	Lmaj promast	Hsp70 act	HSF1 inhib	T cruzi inh
C=C1c2cc(C)ccc2NC(=O)N1c1ccccc1	4	-2	-1	0	-10
CCN1CCN(c2cc(C)c3cc(NC(=S)N4CCCC4)ccc3n2)CC1	13	5	0	8	-6
CCOC(=O)C1=C(C)N=C2c3ccccc3C(=O)C2C1c1ccc(Cl)cc1 (configuration not stated)	-4	96*	0	-9	61*
COc1ccc(C(=O)N[C@H](C(=O)Nc2nc3c(s2)CCCC3)C(C)C)cc1	42	10	0	30	6
CC/C(=N\NC(=O)c1nnn(-c2nonc2N)c1-c1cccc(OC)c1)c1ccc(C)cc1	2	nt	nt	-7	-8
CC(C)CNc1nc(Oc2ccc(=O)[nH]n2)nc(N2CCOCC2)n1	3	22	0	1	-1
S=c1nc2c(n[nH]1)c1ccccc1n2CCc1ccccc1	-11	nt	nt	-9	66*
CCC1CCCCN1CCCNC(=O)C1CCN(c2nnc(-n3cccc3)s2)CC1 (configuration not stated)	-1	nt	nt	3	8
COc1ccc(/C(O)=C/c2nc3ccccc3n(-c3ccccc3)c2=O)cc1	2	-4	0	6	7
Cc1ccc(OCc2cc(C(=O)N(C)CCc3ccccn3)no2)cc1C	28	nt	nt	13	2
Cc1ccc2cc(CN(Cc3ccc(F)cc3)Cc3nnnn3C3CCCC3)c(=O)[nH]c2c1	-12	81*	0	2	?
c1ccc2c(c1)C(=NCC1CCCO1)NC2=NCC1CCCO1 (configuration not stated)	-14	5	0	-9	-26
CSc1ccccc1OCc1cc(C(=O)NCCN2CCCc3ccccc32)no1	13	nt	nt	3	13
Cc1c(N=Nc2c(-c3ccc([N+](=O)[O-])cc3)[nH]n(C(N)=S)c2=O)cccc1[N+](=O)[O-]	nt	65*	0	nt	nt
C=CCn1c(SCc2nc3ccccc3c(=O)[nH]2)nc2sc3c(c2c1=O)CCCC3	4	nt	nt	-1	-11
CC(=O)Nc1ccc(Nc2nc(C)c([N+](=O)[O-])c(Nc3ccccc3)n2)cc1	5	91*	0	-12	7
O=C(NCCO)c1ccc2nc(-c3ccco3)c(-c3ccco3)nc2c1	-17	-3	0	-4	-1
CC1CN(C(=O)Nc2cccc(Cl)c2)C2(CCCCCC2)O1 (configuration not stated)	10	14	0	-2	-7
O=C(NCc1ccc(-n2cccc2)cc1)c1cccc(F)c1	6	8	0	9	20
O=S(=O)(Nc1ccc2c(c1)nc1n2CCN(Cc2ccccc2)C1)c1ccc(Cl)cc1	67*	97*	0	35	16
Cc1ccc(NC(=O)O/N=C/c2c(C)nn(C(C)(C)C)c2C)cc1Cl	-94	nt	nt	-93*	9
O=C1c2ccccc2C(Nc2ccc3c(c2)OCCO3)N1c1ccccn1 (configuration not stated)	-74	15	0	-70*	27
CN(C(=O)CN(c1ccccc1)S(=O)(=O)c1ccc(F)cc1)C1CCS(=O)(=O)C1 (configuration not stated)	0	nt	nt	4	-5
NC(=O)CC(NC(=O)Cc1cccc2ccccc12)c1ccc(N2CCc3ccccc3C2)c([N+](=O)[O-])c1 (configuration not stated)	17	nt	nt	10	4
Cc1ccc(-c2[nH]ncc2C(=O)c2ccc(Br)cc2)c(O)c1	71*	nt	nt	15	-3
SMILES	HSF-1 act	Lmaj promast	Hsp70 act	HSF1 inhib	T cruzi inh
Cc1ccc(C(=O)Cn2nnc(-c3ccccc3-n3cnnn3)n2)cc1	73*	4	0	53	-10
COc1ccc(/C=C(/C#N)C(=O)Nc2cccc(C)c2C)cc1C(=O)O	13	-4	0	-1	8
COc1cccc(CN2CCCN(S(=O)(=O)c3ccc(Br)cc3)CC2)c1	10	93*	0	1	9
CCCCc1c(CCC)c(=N)c2ccccc2n1C	-12	100*	0	-6	60*
O=C(CNC(=O)c1ccc(Br)o1)Nc1cccc(S(=O)(=O)N2CCOCC2)c1	3	nt	nt	0	0
CN(C)c1ccc(/C=C/C(=O)c2ccccc2)cc1[N+](=O)[O-]	45	100*	0	29	-2
O=C(COC(=O)CNC(=O)c1sc2ccccc2c1Cl)Nc1cc(Cl)cc(Cl)c1	-29	-7	0	-14	-15
NC1=NC(=O)/C(=C/c2c(OS(=O)(=O)c3ccc(Cl)cc3)ccc3ccccc23)S1	6	61*	0	-5	-20
CN(C(=O)Cc1c(C(=O)O)n(C)c2ccccc12)c1cccc(C(F)(F)F)c1	-18	nt	nt	-10	-15
COc1cccc(-c2cc(C(=O)NCc3ccco3)no2)c1	61*	-3	2	28	-6
O=C(NCc1cccs1)c1cccnc1Cl	-5	-5	0	4	1
Cn1cc(Cl)c(C(=O)OCC(=O)Nc2ccc(S(N)(=O)=O)cc2)n1	-5	nt	nt	-2	-2
Cc1cc(NC(=O)C(C)SCC(=O)OCc2ccc([N+](=O)[O-])cc2)no1 (configuration not stated)	0	nt	nt	-4	1
CN(C)CCCN(C(=O)/C=C/c1cccs1)c1nc2c(F)cccc2s1	-8	97*	0	1	56*
CCCN(CCC)S(=O)(=O)c1ccc(C(=O)Nc2cc3oc4ccccc4c3cc2OC)cc1	5	-1	0	-12	23
CCOC(=O)c1cnc2ccc(C(=O)OC)cc2c1NCCN1CCOCC1	8	32	0	-6	38
CCN(CC(=O)Nc1ccc2c(c1)OCCO2)Cc1cc(=O)oc2c(C)c(C)ccc12	16	81*	-1	11	9
CNCc1c(OCc2ccc(F)cc2)ccc2ccccc12	-10	63*	0	2	26
CCOc1ccccc1CNC(=O)C1CCN(c2nnc(C)c3c(C)n(-c4ccc(C)cc4)nc23)CC1	24	nt	nt	11	57*
N/C(=N\c1nc2c(c(=O)[nH]1)CCC2)Nc1ccccc1	-7	73*	0	-6	4
N#CC1=C(N)N(c2ccccc2)C(c2cccc([N+](=O)[O-])c2)C1(C#N)C#N (configuration not stated)	27	54*	0	1	17
Cc1cccc(CC(=O)c2c[nH]c3ccccc23)c1	12	nt	nt	11	0
Cc1cc(SCC(=O)c2cc(C)n(C)c2C)nc2ccccc12	1	-1	0	-15	9
Cc1ccc(C)c(/C=C/C(=O)c2ccccc(=O)c2O)c1	?	99*	0	26	58*
COc1cccc(C(c2nnnn2Cc2ccco2)N2CCN(c3cccc(C)c3C)CC2)c1OC (configuration not stated)	8	58*	0	4	52
COc1ccc(Nc2nc(-c3ccc(OC)cc3)cs2)cc1	10	0	0	3	15
O=C(N/N=C/C=C/c1ccccc1)NC1CCCCC1	16	2	0	4	7
COc1cc(S(=O)(=O)N2CCN(Cc3ccc4c(c3)OCO4)CC2)c(C)cc1C	12	0	0	-1	9
CCOC(=O)N(C)c1ccc(C(O)(C(F)(F)F)C(F)(F)F)cc1	13	100*	0	1	1
Cc1ccc2oc(-c3ccc(NC(=O)CC(C)C)cc3)nc2c1	44	-4	0	12	7
